# Measurements gathered from unrelated publications.
# Target: Muscarinic acetylcholine receptor M5 (CHRM5, Homo sapiens, UniProt P08912)
# Concentration: 10 µM
# Sequence (P08912 1-532, as in one of the studies): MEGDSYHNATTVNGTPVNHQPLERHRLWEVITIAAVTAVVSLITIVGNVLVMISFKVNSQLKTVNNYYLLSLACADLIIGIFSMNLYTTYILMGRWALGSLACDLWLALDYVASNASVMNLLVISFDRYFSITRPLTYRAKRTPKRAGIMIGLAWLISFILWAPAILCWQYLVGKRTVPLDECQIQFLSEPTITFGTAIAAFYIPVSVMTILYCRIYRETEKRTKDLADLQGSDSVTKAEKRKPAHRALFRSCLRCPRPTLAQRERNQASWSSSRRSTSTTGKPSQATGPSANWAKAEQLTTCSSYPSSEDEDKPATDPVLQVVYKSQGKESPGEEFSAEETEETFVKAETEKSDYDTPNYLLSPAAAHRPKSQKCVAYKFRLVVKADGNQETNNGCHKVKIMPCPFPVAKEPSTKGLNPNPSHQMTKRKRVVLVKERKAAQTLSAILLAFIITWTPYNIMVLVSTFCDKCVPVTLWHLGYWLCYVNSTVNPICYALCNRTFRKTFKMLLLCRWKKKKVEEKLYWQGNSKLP
Structure (SMILES),test,inhibition [%]
CO[C@@H](C)c1c(Nc2ccc([C@H](N(C)C(=O)C3CCS(=O)(=O)CC3)C(F)(F)F)cc2)cnc2cc(Cl)nn12,ligand displacement,14.6
CCN(CC)c1ccc(C2Nc3ccc(C(=O)c4ccccc4)cc3NC3=C2C(=O)CC(C)(C)C3)cc1 (centres unmarked),"ligand displacement, radioligand",20
CCCNc1nc2ccccc2n1Cc1ccc(Cl)cc1,ligand displacement,14.5
COc1cc(NC(C)=O)c(Cl)cc1C(=O)Nc1nccs1,cell-free assay,-6.1
CN(C(=O)n1cnc(-c2ccc[n+]([O-])c2)c1)C1CCCCC1,cell-free assay,8.59
N#Cc1cc(Cn2c(N3CCCC3)nc3ccccc32)ccc1F,ligand displacement,10.9
O=C(c1ccc(Cl)cc1)N(Cc1ccccc1)C1CCCCC1,cell-free assay,-9.6
CNC(=N)NCCC[C@H](NC(=O)[C@H](CC(C)C)NC(=O)NNC(=O)[C@H](Cc1ccccc1)NC(=O)[C@H](CO)NC(=O)[C@H](CC(N)=O)NC(=O)[C@@H](Cc1ccncc1)NC(=O)[C@H](N)Cc1ccc(O)cc1)C(=O)N[C@@H](Cc1ccccc1)C(N)=O,ligand displacement,14.9
